# CHOP inhibitor = blocks CHOP induction under ER stress | CHO-K1 CHOP-promoter luciferase, tunicamycin-induced, 15-18 h | inhibition, % at 10 µM | actives 3.8% (n = 220,000);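 active = compounds that reduced the stress-induced luciferase reporter signal by more than about 70% of percent inhibition, limit read from the data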;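 also: 0% = tunicamycin plus vehicle and 100% = wells without tunicamycin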
# CHOP UPR activ = apoptotic UPR (CHOP) activation; CHO-CHOP luciferase reporter, luminescence; percent of tunicamycin response over DMSO baseline; activation, % at 10 µM; actives 0.34% (n = 330,000);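 active = at 10 µM dose, activation of 40% or more, normalized to positive control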;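 also: 100% = tunicamycin at 10 µg/mL and 0% = DMSO alone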
#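 System: CHO-CHOP luciferase reporter cell line; amount: 500 cells/well; buffer or medium: F12 medium containing 10% fetal bovine serum; incubation: 6 h compound exposure at 37 °C after overnight seeding; measured by: luciferase luminescence after 10 min with Steady-Glo reagent; evaluation: % reporter activation, DMSO baseline versus tunicamycin full activation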
# Cardio protect = protects H9c2 cardiomyocytes from peroxide injury | H2O2 injury protection, ATPLite, 2 h | actives 0.63% (n = 360,000) | protection from H2O2 cell death, % at 20 µM;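 active = compounds giving at least 50% protection of heart cells from peroxide-induced death in the single-dose screen, raw or plate-pattern-corrected value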;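 also: 0% = DMSO wells with peroxide and 100% = DMSO wells without peroxide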
# UPR XBP1 act = adaptive UPR (XBP1) activation. CHO-XBP1 luciferase reporter, IRE1-XBP1 UPR activation, luminescence; percent of tunicamycin response, DMSO as zero. activation, % at 20 µM. actives 0.33% (n = 330,000). AID 463104;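 active = versus positive control, 20 µM dose yields 30% or more activation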;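 also: 100% = tunicamycin at 10 µg/mL and 0% = DMSO only wells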
#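 Signal: luciferase luminescence; Assay system: CHO-XBP1 luciferase reporter cells; Amount: one thousand reporter cells per well; Dosing: 20 µM single concentration, DMSO 1%; Benchmarks: high control tunicamycin 10 µg/mL final, low control DMSO vehicle only; Schedule: 6 h compound exposure at 37 °C, 5% CO2; Evaluation: percent activation relative to tunicamycin reference.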
# hiPSC survival = hiPSC single-cell survival enhancement. ATPlite luminescence; 100% = ROCK inhibitor wells, 0% = DMSO. survival enhancement, % at 20 µM. actives 0.044% (n = 360,000); in the data active = survival enhancement above about 18%;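 also: cells exposed to compounds for 16 hours before the ATP read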
# CHOP confirm = confirmation of CHOP induction inhibitors. actives 45% (n = 2,100). CHO-CHOP promoter luciferase reporter, tunicamycin-induced, luminescence. shares compounds with CHOP inhibitor. AID 504437. inhibition, % at 10 µM;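 active = mean of three repeat readings of reporter signal inhibition above a set limit, cut at about 70% in these data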;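 also: 0% = tunicamycin plus vehicle and 100% = wells lacking tunicamycin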
# * hit, by the source's call; · = no result given. This is one part of a sample in which hits are shown more often than they occur.
SMILES,CHOP inhibitor,CHOP UPR activ,Cardio protect,UPR XBP1 act,hiPSC survival,CHOP confirm
CCCCCCCC[n+]1cccc2c3ccccc3ccc21,47,10,-26,4,-5,·
Cc1ccc(C(=O)NNC(=S)NC(=O)c2ccc(Cl)cc2Cl)cc1,98*,0,54*,5,1,8
CC1=C(C)/C(=N\OS(=O)(=O)c2ccc(C)cc2)C=CC1=O,108*,·,-23,·,-2,104*
COc1ccc(C(CC(=O)c2ccccc2)CC(=O)c2ccccc2)cc1,4,-2,11,3,0,·
COCCn1c(=NC(=O)/C=C/c2ccccc2)sc2cc(NC(C)=O)ccc21,100*,3,16,0,-2,43
C/C(=N\N=C1\NC(=O)C(CC(=O)Nc2ccc(C)c(Cl)c2)S1)C(C)(C)C (stereo not given),106*,-2,-3,-1,-1,107*
Cc1ccc(C(C)C)c(OCc2ccc(C(=O)N/N=C/c3ccc(C(=O)O)cc3)cc2)c1,97*,-1,1,-1,-1,31
COc1ccc(C2=NN(C(=O)c3ccco3)C(c3cc4ccccc4nc3Cl)C2)cc1 (stereo not given),103*,3,·,16,·,71*
C(=N\Nc1nc(N2CCCCC2)nc(N2CCCCC2)n1)/c1c[nH]c2ccccc12,101*,6,-6,1,0,42
Cc1ccccc1CS(=O)(=O)c1nnc([C@H](Cc2ccccc2)NC(=O)OC(C)(C)C)o1,112*,-5,-19,-7,-2,136*
CCC(CC)C(=O)N(C)c1c(C)nc2c(OCc3ccc(Cl)cc3)cccn12,·,·,-3,·,1,·
CC1=C(C)C(=O)C(N2CCOCC2)=CC1=O,-6,·,-15,·,-2,·
O=C(CCCOc1ccc(Cl)cc1Cl)NCCCO,32,0,4,-1,3,·
COc1cccc(-c2cccc3c2NC(=O)C3(C)Cc2ccccc2F)c1 (stereo not given),·,·,-4,·,4,·
Cc1cc(C(C)(C)C)oc1C(=O)N1CCN(C(=O)c2oc(C(C)(C)C)cc2C)CC1,105*,·,-2,·,2,115*
Cc1ccc2sc(NC(=O)c3ccc(N4C(=O)CCC4=O)cc3)nc2c1C,100*,-1,-8,-1,-1,-21
CCOc1ccc2nc(NC3=NC(C)(C)C=C(C)N3)nc(C)c2c1,4,-2,-9,1,-3,·
COc1cccc(C2=Nn3c(nnc3-c3ccccc3O)SC2)c1,70,0,-10,4,12,·
Cc1c(NC(=O)CSc2nnc(-c3ccccc3F)o2)c(=O)n(-c2ccccc2)n1C,·,·,8,·,4,·
CCOC(=O)C1CCN(Cc2ccccc2C(F)(F)F)CC1,27,0,0,-1,4,·
O=C(/C=C/c1ccccc1)NC(NC(=S)Nc1ccc(Cl)cc1)C(Cl)(Cl)Cl (stereo not given),109*,26,-22,27,-1,60
COc1cccc(CN2CCC2(C)C(=O)NCc2cccc(C(F)(F)F)c2)c1OC (stereo not given),·,·,12,·,-3,·
C[C@H]1CN([C@@H](C)CO)C(=O)CCCn2cc(nn2)CO[C@@H]1CN(C)C(=O)Nc1ccccc1F,·,·,1,·,1,·
O=C(CCCOc1ccc(Cl)cc1Cl)N/N=C\C1CCCCC1,105*,1,-8,-1,-3,83*
Cc1cc(O)c(NC(=S)NC(=O)c2ccc(-c3ccc(Cl)cc3)o2)cc1C,105*,2,-17,-3,0,113*
C=C(C(=O)c1ccccc1)C(C)C(=C)C(=O)c1ccccc1,100*,·,-16,·,-3,110*
Clc1ccc(/C=N/Nc2nnc(Cl)c3ccccc23)cc1,49,5,-12,6,-2,·
O=C(NCc1ccccc1Cl)c1csc(COCCO)n1,·,·,3,·,0,·

# Screening data deposited in PubChem BioAssay by several laboratories.
